Data reported in ChEMBL document CHEMBL1140321, “Synthesis and biological evaluation of acyclic 3-[(2-hydroxyethoxy)methyl] analogues of antiviral furo- and pyrrolo[2,3-d]pyrimidine nucleosides” (J Med Chem, 2005).

What was measured:
HEL [1] = assay: Concentration required to inhibit vesicular stomatitis virus induced cytopathogenicity in HEL cells by 50%; assay type: functional, cell-based; conditions: Homo sapiens
HEL [2] = assay: Concentration required to cause a microscopically visible alteration of cell morphology in HEL cells; assay type: functional; conditions: Homo sapiens
CCRF-CEM [3] = assay: Concentration required to inhibit human immunodeficiency virus-2 (strain ROD) induced cytopathogenicity in CEM cells by 50%; assay type: functional, cell-based
How it was run: (§1)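 Human CEM cells (~3 × 10^5 cells/cm³) were infected with 100 CCID50/mL of HIV-1(IIIB) or HIV-2(ROD) and seeded into wells with compound dilutions. After 4 days at 37 °C, HIV-induced giant-cell formation was examined microscopically and EC50 was taken as the concentration giving 50% inhibition.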

HEL [4] = assay: Concentration required to inhibit Varicella-Zoster virus (strain OKA) induced cytopathogenicity in HEL cells by 50%; assay type: functional, cell-based; conditions: Homo sapiens
HEL [5] = assay: Concentration required to inhibit cell proliferation in HEL cells by 50%; assay type: functional; conditions: Homo sapiens
HEL [6] = assay: Concentration required to inhibit herpes simplex virus type 2 induced cytopathogenicity in HEL cells by 50%; assay type: functional, cell-based; conditions: Homo sapiens
CCRF-CEM [7] = assay: Concentration required to inhibit human immunodeficiency virus-1 (strain IIIb) induced cytopathogenicity in CEM cells by 50%; assay type: functional, cell-based; how it was run: as §1
HEL [8] = assay: Concentration required to inhibit human cytomegalovirus strain Davis induced cytopathogenicity in HEL cells by 50%; assay type: functional, cell-based
HEL [9] = assay: Concentration required to inhibit herpes simplex virus type 1 induced cytopathogenicity in HEL cells by 50%; assay type: functional, cell-based; conditions: Homo sapiens
HEL [10] = assay: Concentration required to inhibit Varicella-Zoster virus (strain 07/1) induced cytopathogenicity in HEL cells by 50%; assay type: functional, cell-based; conditions: Homo sapiens
HEL [11] = assay: Concentration required to inhibit human cytomegalovirus strain AD169 induced cytopathogenicity in HEL cells by 50%; assay type: functional, cell-based
HEL [12] = assay: Concentration required to inhibit vaccinia virus induced cytopathogenicity in HEL cells by 50%; assay type: functional, cell-based; conditions: Homo sapiens

SMILES | EC50 (HEL [1]) [µM] | MCC (HEL [2]) [µM] | EC50 (CCRF-CEM [3]) [µM] | EC50 (HEL [4]) [µM] | CC50 (HEL [5]) [µM] | EC50 (HEL [6]) [µM] | EC50 (CCRF-CEM [7]) [µM] | EC50 (HEL [8]) [µM] | EC50 (HEL [9]) [µM] | EC50 (HEL [10]) [µM] | EC50 (HEL [11]) [µM] | EC50 (HEL [12]) [µM]
CCCCCCCCc1cc2cn(COCCO)c(=O)nc2o1 | > 16 | ≥ 80 | > 50 | 11 | > 200 | > 16 | > 50 | 10 | > 16 | > 16 | 31 | > 16
CCCCCCCCCCc1cc2cn(COCCO)c(=O)nc2o1 | > 16 | 400 | > 250 | > 80 | > 200 | > 16 | > 250 | > 80 | > 16 | > 80 | > 400 | > 16
CCCCCCCCCc1cc2cn(COCCO)c(=O)nc2o1 | > 200 | ≥ 16 | > 250 | 41 | ≥ 100 | > 200 | > 250 | > 400 | > 200 | 10 | > 400 | > 200
OCCOCn1cc2ccnc-2nc1O | > 400 | > 400 | > 250 | > 400 | > 200 | > 400 | > 250 | > 400 | > 400 | > 400 | > 400 | > 400
CCCCCc1cc2cn(COCCO)c(O)nc-2n1 | > 400 | > 400 | > 250 | > 400 | > 200 | > 400 | > 250 | > 400 | > 400 | > 400 | > 400 | > 400
CCCCCc1cc2cn(COCCO)c(=O)nc2o1 | > 400 | > 400 | > 250 | > 400 | > 200 | > 400 | > 50 | > 400 | > 400 | > 400 | > 400 | > 400
O=c1nc2occc2cn1COCCO | > 400 | > 400 | > 250 | > 100 | > 200 | > 400 | > 250 | > 400 | > 400 | > 400 | > 400 | > 400
CCCCc1cc2cn(COCCO)c(=O)nc2o1 | > 400 | > 400 | > 250 | ≥ 100 | > 200 | > 400 | > 250 | > 400 | > 400 | > 400 | > 400 | > 400
CCCCCCc1cc2cn(COCCO)c(O)nc-2n1 | > 80 | > 400 | > 50 | 206 | > 200 | > 80 | > 50 | 253 | > 80 | 151 | 400 | > 80
CCCCCCCCCc1cc2cn(COCCO)c(O)nc-2n1 | > 80 | > 80 | > 50 | > 16 | – | > 80 | > 50 | > 16 | > 80 | > 16 | > 16 | > 80
CCCCCCCCCCCc1cc2cn(COCCO)c(=O)nc2o1 | > 40 | 80 | > 250 | > 16 | 132 | > 40 | > 250 | > 16 | > 40 | > 16 | > 16 | > 40
CCCCCCCCCCc1cc2cn(COCCO)c(O)nc-2n1 | > 16 | 80 | > 10 | 6.4 | 32 | > 16 | > 10 | 1.8 | > 16 | 5.8 | 5.1 | > 16
CCCCCCCc1cc2cn(COCCO)c(=O)nc2o1 | > 200 | 400 | > 50 | > 80 | 140 | > 200 | > 50 | > 80 | > 200 | > 80 | > 80 | > 200
CCCCCCCCc1cc2cn(COCCO)c(O)nc-2n1 | > 80 | 80 | > 50 | > 16 | 65 | > 80 | > 50 | > 16 | > 80 | > 16 | > 16 | > 80
CCCCCCCc1cc2cn(COCCO)c(O)nc-2n1 | > 200 | ≥ 400 | > 250 | 149 | 119 | > 200 | > 250 | 400 | > 200 | 156 | > 400 | > 200
CCCCCCC#Cc1cc2cn(COCCO)c(=O)nc2o1 | > 200 | > 200 | – | 100 | > 50 | > 200 | > 50 | > 20 | > 200 | 100 | 40 | > 200
CCCCc1cc2cn(COCCO)c(O)nc-2n1 | > 400 | > 400 | > 250 | > 400 | > 200 | > 400 | > 250 | > 400 | > 400 | > 400 | > 400 | > 400
CCCCCCc1cc2cn(COCCO)c(=O)nc2o1 | > 16 | ≥ 400 | > 50 | 173 | > 200 | > 16 | > 50 | > 80 | > 16 | 151 | > 80 | > 16
